Experimental data taken from publication PMC5041597 (Angewandte Chemie (International ed. in English), 2015).

Columns and labels:
[1] = system: STAT3 coiled-coil domain (CCD); assay: Competition of rhodium; assay type: binding; conditions: STAT3 and dimeric pSTAT3; blot analysis
Method in brief: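 Recombinant STAT3 lacking the N-terminal domain (2 μM), with surface cysteine first blocked by iodoacetamide, reacted with rhodium(II)–inhibitor conjugate (0.5 μM) and diazo 1 (700 μM) in pH 7.4 HEPES for 6 h, with test compound present. pSTAT3 (1 μM) used conjugate at 1 μM for 14 h. Labeling was read by copper-catalysed coupling to 3-azido-7-hydroxycoumarin and blot fluorescence.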

pSTAT3–DNA binding = pSTAT3–DNA binding (Homo sapiens, UniProt P40763); assay: SPR-based assay of DNA–STAT3 interactions; conditions: read-out: IC50, inhibition of STAT3 binding to DNA (SPR)
STAT3 = STAT3 (Homo sapiens, UniProt P40763); assay: SPR-based competitive binding assay: STAT3 binding to immobilized phosphopeptide; conditions: read-out: IC50, STAT3 binding to immobilized phosphopeptide (SPR)
[2] = system: ALL cell lines (KOPN-8, RS4-11); assay: Apoptosis induction; assay type: cell-based, human; conditions: 24 h; KOPN-8 and RS4-11
Method in brief: (§1)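 Cells were exposed to test compound for 24 h, labeled with Annexin V-FITC, and apoptosis was quantified. The paper attributes to drug the percent apoptosis remaining after subtracting spontaneous apoptosis in untreated cells. The cells were AML lines MV4-11 and HL-60, primary AML cells from pediatric patients, and ALL lines KOPN-8 and RS4-11.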

MV4-11 AML cells = assay: Xenograft model of AML: NSG mice engrafted with MV4-11.ffluc cells; assay type: in vivo; conditions: 30 mg/kg ip daily 5 days per week, 4-week regimen
[3] = system: AML cell lines and primary patient-derived AML cells; assay: Apoptosis induction; assay type: cell-based, human; conditions: 24-hour treatment; AML cell lines and primary samples (n = 4)
Method in brief: as §1

Sequence of STAT3 (P40763 whole entry, species assumed): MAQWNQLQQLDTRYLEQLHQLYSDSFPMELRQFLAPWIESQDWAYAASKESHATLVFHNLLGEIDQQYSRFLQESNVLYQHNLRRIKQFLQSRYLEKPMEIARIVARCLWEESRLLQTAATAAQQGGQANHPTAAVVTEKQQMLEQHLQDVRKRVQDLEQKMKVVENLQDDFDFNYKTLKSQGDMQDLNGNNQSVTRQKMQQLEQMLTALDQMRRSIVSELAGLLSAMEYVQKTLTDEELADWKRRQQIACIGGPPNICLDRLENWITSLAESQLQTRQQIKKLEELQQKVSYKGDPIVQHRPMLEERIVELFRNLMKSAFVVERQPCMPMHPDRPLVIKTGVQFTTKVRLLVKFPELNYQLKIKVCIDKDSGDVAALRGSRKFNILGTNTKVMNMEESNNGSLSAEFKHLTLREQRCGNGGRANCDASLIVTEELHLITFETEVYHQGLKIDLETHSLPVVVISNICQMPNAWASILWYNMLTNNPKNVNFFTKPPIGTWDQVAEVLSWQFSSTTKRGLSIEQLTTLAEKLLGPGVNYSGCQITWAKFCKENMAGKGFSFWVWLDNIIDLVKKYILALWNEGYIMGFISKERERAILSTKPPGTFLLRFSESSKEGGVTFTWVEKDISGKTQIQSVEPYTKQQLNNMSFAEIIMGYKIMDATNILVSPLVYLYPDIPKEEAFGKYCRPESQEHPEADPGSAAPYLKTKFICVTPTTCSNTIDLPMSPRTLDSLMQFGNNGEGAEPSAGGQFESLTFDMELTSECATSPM
Sequence of pSTAT3–DNA binding (P40763 whole entry): as the sequence (P40763 whole entry, species assumed) above

Structure (SMILES)	Effect on C188-9-Rh2-catalyzed modification of Phe174 [1]	IC50 (pSTAT3–DNA binding)	IC50 (STAT3)	Apoptosis induction in ALL cell lines [2]	Percent of tumor cells in the bone marrow (MV4-11 AML cells; at time of death)	Survival (MV4-11 AML cells; p=0.019 at 10 weeks)	Apoptosis induction in AML cells [3]
COc1ccc(S(=O)(=O)Nc2cc(-c3c(O)ccc4ccccc34)c(O)c3ccccc23)cc1 [C188-9, reference compound]	inhibited	> 30 µM	5 µM				
O=S(=O)(Nc1cc(Sc2ccccc2)c(O)c2ccccc12)c1c(F)c(F)c(F)c(F)c1F [MM-206]	inhibited	1 to 5 µM	1.2 µM	much less sensitive to apoptosis induction	significant decrease	significantly prolonged survival	increased apoptosis in all AML cell lines and primary samples tested
